Data as given in publication PMC4324418 (ACS Chemical Neuroscience, 2014).
Marks after values point to notes of the source that are not given here.

Key:
cyno M4 = target: T1, cyno M4 (Macaca fascicularis, UniProt G7PQB4); test: Calcium mobilization, potentiation of ACh EC20; format: cell-based, cynomolgus monkey; conditions: maximum response as % of the Emax of ACh
T1 sequence (G7PQB4 1-479): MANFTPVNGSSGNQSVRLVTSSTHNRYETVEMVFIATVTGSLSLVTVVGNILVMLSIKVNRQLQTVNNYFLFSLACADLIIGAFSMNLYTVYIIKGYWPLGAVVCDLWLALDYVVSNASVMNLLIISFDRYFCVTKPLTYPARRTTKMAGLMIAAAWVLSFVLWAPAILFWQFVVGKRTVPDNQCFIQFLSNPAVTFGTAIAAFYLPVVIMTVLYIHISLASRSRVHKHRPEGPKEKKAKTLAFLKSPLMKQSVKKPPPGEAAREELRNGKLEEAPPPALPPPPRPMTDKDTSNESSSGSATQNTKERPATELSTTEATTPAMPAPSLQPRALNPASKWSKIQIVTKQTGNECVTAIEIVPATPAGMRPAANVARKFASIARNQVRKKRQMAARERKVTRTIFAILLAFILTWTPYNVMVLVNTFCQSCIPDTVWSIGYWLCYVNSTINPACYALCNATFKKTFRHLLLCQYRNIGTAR
In short: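 Receptor-expressing cells were plated at 15000 cells/well in DMEM with 10% dialyzed FBS, 20 mM HEPES and 1 mM pyruvate, and grown overnight at 37 °C/5% CO2. Test compound was added, then ACh at EC20 140 s later and at EC80 120 s later. Responses were normalized to 10 μM ACh maximum; ≥3 independent experiments.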

wild-type mice [1] = test: Touchscreen pairwise visual discrimination task, wild-type mice; format: in vivo, mouse
In short: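 Mice aged 8–11 weeks were held at ~85% free-feeding weight, with water freely available. They were trained on touchscreen nosepoke discrimination (60 trials or 60 min) to ≥85% accuracy on 3 consecutive days. Next day: vehicle (10% Tween 80 IP) or test compound (3–30 mg/kg IP) 60 min pre-test, then saline or MK-801 (0.1–0.3 mg/kg IP) 30 min later. Mice were retested drug-free 24 h later. Analysis: ANOVA with Bonferroni tests.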

rat M4 receptor = target: T2, rat M4 receptor (Rattus norvegicus, UniProt P08485); format: cell-based; conditions: maximum response as % of the Emax of ACh
T2 sequence (P08485 1-478): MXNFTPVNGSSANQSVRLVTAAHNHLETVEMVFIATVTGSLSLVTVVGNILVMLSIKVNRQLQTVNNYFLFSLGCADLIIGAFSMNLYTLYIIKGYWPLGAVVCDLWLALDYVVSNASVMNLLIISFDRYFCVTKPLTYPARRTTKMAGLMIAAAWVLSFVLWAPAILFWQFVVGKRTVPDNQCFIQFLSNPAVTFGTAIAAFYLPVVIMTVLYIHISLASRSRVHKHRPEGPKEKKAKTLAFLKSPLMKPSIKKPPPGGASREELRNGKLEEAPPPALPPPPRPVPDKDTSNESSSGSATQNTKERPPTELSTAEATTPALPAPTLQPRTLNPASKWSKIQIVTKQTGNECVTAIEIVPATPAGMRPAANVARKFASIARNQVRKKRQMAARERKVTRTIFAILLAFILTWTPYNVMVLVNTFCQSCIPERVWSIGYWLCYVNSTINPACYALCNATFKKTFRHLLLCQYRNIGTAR

wild-type mice [2] = test: Rotarod; format: in vivo, mouse; conditions: 3–30 mg/kg IP, rotarod 20 rpm
In short: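 Mice received vehicle (10% Tween 80 in sterile water IP) or test compound (3–30 mg/kg IP). Sixty minutes later they were placed on the rotarod and latency to fall was measured. One-way ANOVA with Dunnett's test.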

rat M3 receptor = test: Calcium mobilization, selectivity; format: cell-based
In short: (§1)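 Cells were seeded at 15000/well in DMEM with 10% dialyzed FBS, 20 mM HEPES and 1 mM pyruvate, then cultured overnight at 37 °C/5% CO2. M2 and M4 lines were cotransfected with Gqi5. Cells were loaded with 1 μM Fluo-4AM (HBSS, 20 mM HEPES, 2.5 mM probenecid, pH 7.4) for 50 min at 37 °C. ACh was added 140 s after test compound. Calcium signal was expressed as % of the 10 μM ACh maximum.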

rat M5 receptor = test: Calcium mobilization, selectivity; format: cell-based
In short: as §1

in vitro = in vitro ADME; conditions: rat, plasma
wild-type mice [3] = test: Nociceptive response to increasing footshock current intensities; format: in vivo, mouse; conditions: 10 mg/kg IP
In short: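 Mice received vehicle (10% Tween 80 in sterile water, IP) or test compound (10 mg/kg IP) and were placed in conditioning chambers 30 min later. Behavioural responses were scored over rising footshock currents, 0–0.5 mA in 0.05 mA steps. Groups had 6–10 animals. Data: mean ± SEM, one-way ANOVA with Bonferroni test.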

[4] = target: T3, human adenosine transporter (Homo sapiens, UniProt Q99808); test: [3H]adenosine uptake functional assay; format: cell-based
T3 sequence (Q99808 1-456): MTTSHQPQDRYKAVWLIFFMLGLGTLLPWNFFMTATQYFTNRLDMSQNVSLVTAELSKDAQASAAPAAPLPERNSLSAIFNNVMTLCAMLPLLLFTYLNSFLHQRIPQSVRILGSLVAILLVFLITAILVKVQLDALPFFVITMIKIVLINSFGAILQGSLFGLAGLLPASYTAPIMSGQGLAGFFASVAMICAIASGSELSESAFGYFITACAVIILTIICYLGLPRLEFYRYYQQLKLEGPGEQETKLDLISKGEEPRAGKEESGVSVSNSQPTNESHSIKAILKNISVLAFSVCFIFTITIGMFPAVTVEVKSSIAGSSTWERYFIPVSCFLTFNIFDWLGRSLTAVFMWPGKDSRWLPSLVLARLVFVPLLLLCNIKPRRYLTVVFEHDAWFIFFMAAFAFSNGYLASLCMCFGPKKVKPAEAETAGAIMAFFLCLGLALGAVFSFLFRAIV

[5] = VU0467154 3.0 mg/kg IP + MK-801 0.30 mg/kg IP
[6] = VU0467154 3.0 mg/kg IP + vehicle
[7] = VU0467154 5.6 mg/kg IP + MK-801 0.30 mg/kg IP
[8] = VU0467154 5.6 mg/kg IP + vehicle
[9] = VU0467154 10.0 mg/kg IP + MK-801 0.30 mg/kg IP
[10] = VU0467154 10.0 mg/kg IP + vehicle
[11] = VU0467154 30.0 mg/kg IP + vehicle

Cc1nnc2sc(C(=O)NCc3ccc(S(=O)(=O)C(F)(F)F)cc3)c(N)c2c1C [VU0467154, 5-amino-3,4-dimethyl-N-(4-((trifluoromethyl)sulfonyl)benzyl)thieno[2,3-c]pyridazine-6-carboxamide]
%AChmax (cyno M4): 57%
animals that did not complete all 60 trials in the 60 min session (wild-type mice [1]; 3 mg/kg VU0467154 in combination with 0.3 mg/kg MK-801): 14%
animals that did not complete all 60 trials in the 60 min session (wild-type mice [1]; 10 mg/kg VU0467154 alone): 25%
animals that did not complete all 60 trials in the 60 min session (wild-type mice [1]; 30 mg/kg VU0467154 alone): 33%
correct reward collection latency (wild-type mice [1]; [5]): 3.34 ± 2.06 s
correct touch latency (wild-type mice [1]; [5]): 18.14 ± 14.17 s
time to complete 60 trials (wild-type mice [1]; [5]): 1239 ± 397.7 ^d s
correct reward collection latency (wild-type mice [1]; [6]): 1.13 ± 0.07 s
correct touch latency (wild-type mice [1]; [6]): 2.01 ± 0.16 s
time to complete 60 trials (wild-type mice [1]; [6]): 1061 ± 130.2 s
correct reward collection latency (wild-type mice [1]; [7]): 1.23 ± 0.08 s
correct touch latency (wild-type mice [1]; [7]): 4.10 ± 0.63 s
time to complete 60 trials (wild-type mice [1]; [7]): 856 ± 58.4 s
correct reward collection latency (wild-type mice [1]; [8]): 2.09 ± 0.50 s
correct touch latency (wild-type mice [1]; [8]): 2.24 ± 0.36 s
time to complete 60 trials (wild-type mice [1]; [8]): 1256 ± 211.5 s
correct reward collection latency (wild-type mice [1]; [9]): 1.33 ± 0.08 s
correct touch latency (wild-type mice [1]; [9]): 6.39 ± 1.11 s
time to complete 60 trials (wild-type mice [1]; [9]): 1017 ± 89.1 s
correct reward collection latency (wild-type mice [1]; [10]): 9.24 ± 6.71 s
correct touch latency (wild-type mice [1]; [10]): 18.58 ± 8.50 s
time to complete 60 trials (wild-type mice [1]; [10]): 2171 ± 424.8 ^b s
correct reward collection latency (wild-type mice [1]; [11]): 2.82 ± 0.71 s
correct touch latency (wild-type mice [1]; [11]): 20.89 ± 4.17 s
time to complete 60 trials (wild-type mice [1]; [11]): 2557 ± 397.1 ^c s
%AChmax (rat M4 receptor): 68%
latency to fall (wild-type mice [2]): did not alter the latency to fall
potentiation of ACh response (calcium response) (rat M3 receptor): lack of a calcium response
potentiation of ACh response (calcium response) (rat M5 receptor): lack of a calcium response
fraction unbound (in vitro): 0.031
footshock threshold to elicit jumping (wild-type mice [3]): increased the threshold to elicit jumping
twitching, flinching, and vocalizing responses to increasing foot shock intensities (wild-type mice [3]): did not alter
IC50 [4]: 240 nM
